Only some compounds are listed: those with a hit (about 2.4% of all), similar ones and a draw of the others.
MT1-MMP act inh = blockers of MT1-MMP proenzyme processing, primary screen, HT1080 RFP-PRO-GFP cells, GFP/RFP fluorescence; Matrix metalloproteinase-14 (Homo sapiens), P50281; GFP/RFP ratio fluorescence, overnight; percent of plate control window, DMSO zero; GFP/RFP ratio change, % at 20 µM; 360,000 tested, 0.061% active;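 active means GFP/RFP ratio change of at least 30% with cell ATP level not reduced by more than half and red fluorescence within 50% of control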
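Material: RFP-PRO-GFP reporter HT1080 cells. Dosing: single-point 20 µM compound, 1% DMSO. Controls: DMSO and RFP-L50D-GFP cell wells. Timing: cells overnight before dosing, compound overnight, 37 °C, 5% CO2. Measure: GFP/RFP fluorescence ratio.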
DAGLB inh = DAGLB lipase inhibitors, primary screen, biochemical, fluorescence, HTS | 340,000 tested, 0.059% active | Diacylglycerol lipase-beta (Homo sapiens), Q8NCG7 | inhibition, % at 5.17 µM | HEK293T DAGLB membrane lysate, EnzChek fluorogenic substrate | AID 504411, 2011; in the data active means inhibition above about 34%
MIN6 prolif = inducers of MIN6 beta-cell proliferation, primary screen, ATP luminescence, uHTS | 330,000 tested, 0.29% active | proliferation, % at 10 µM | MIN6 cells proliferation, ATPlite luminescence, 48 h; cells starved in 0.2% serum; 100% = growth in 10% serum;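 active means compounds whose signal lies at least 3.5 SD above the mean of all wells on their plate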
NRP1-CendR mod = modulators of CendR peptide binding to NRP-1, primary screen, biochemical, fluorescence polarization, uHTS; Neuropilin-1 (Homo sapiens), O14786; FAM-RPARPAR peptide binding to NRP-1; inhibition, % at 25 µM; 360,000 tested, 0.85% active; AID 602438, 2012;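 active means inhibition or corrected inhibition above about 18%, plus a signal ratio from 0.5 to 1.5, limit read from the data, passing the limit was not always enough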
SENP1 inh = human SENP1 catalytic domain inhibitors, primary screen, biochemical, FRET, uHTS. 360,000 tested, 0.21% active. recombinant SENP1 catalytic domain, CyPet-SUMO1-YPet FRET cleavage. inhibition, % at 10 µM. Sentrin-specific protease 1 (Homo sapiens), Q9P0U3;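 active means inhibition at least 30% at 10 µM, raw YFP signal under a set limit, fluorescence ratio 0.5 to 1.5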
Target sequence (Q9P0U3 419-644 limits assumed): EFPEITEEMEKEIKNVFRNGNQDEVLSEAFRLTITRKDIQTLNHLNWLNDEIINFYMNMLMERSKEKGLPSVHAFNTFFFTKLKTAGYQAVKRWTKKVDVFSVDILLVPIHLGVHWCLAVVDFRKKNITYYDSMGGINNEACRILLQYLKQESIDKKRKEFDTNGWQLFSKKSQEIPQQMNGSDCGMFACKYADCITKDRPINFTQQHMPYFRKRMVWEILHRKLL
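Test system: recombinant human SENP1 catalytic domain, His6-tagged / Medium: pH 8 Tris buffer with EDTA, NaCl, BME, BSA, NP40, catalase / Also added: SUMO1 FRET substrate flanked by Cypet and Ypet, 25 nM / Times: 50 min reaction at room temperature / Signal: FRET, CFP and YFP emission / Control set: no-enzyme low control and enzyme-plus-DMSO high control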
Myeloid diff MLP = induction of myeloid progenitor differentiation, primary screen, cell-based, flow cytometry, MLPCN library; ER-HoxA9 myeloid progenitors, lysozyme-GFP differentiation; calls only at 10 µM; 360,000 tested, 1% active;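 active means normalized GFP-positive differentiation at or above the plate's own cutoff, the solvent-only control mean plus 3 SD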;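 further: cells exposed to compound for four days before flow analysis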
Each line names hits and unclear results; the compound was inactive in the other large screens.

CC(=O)N1c2ccc(S(=O)(=O)N3CCC(C(=O)NC4CCCCC4)CC3)cc2CC1C (stereo unspecified)	none
Cc1ccnc(NC(=O)CCC(=O)N(CC(=O)NCc2ccccc2)Cc2ccccc2)c1	none
O=C1COc2ccc(C(=O)COC(=O)c3cc(S(=O)(=O)N4CCOCC4)ccc3F)cc2N1	none
CCCN(C(=O)Cn1c(C(F)(F)F)nc2ccccc21)C1CCS(=O)(=O)C1 (stereo unspecified)	NRP1-CendR mod 44.7
C/C(Cl)=C/CSc1nn2c(=O)c3ccccc3nc2s1	NRP1-CendR mod 26
O=C(c1cc(-c2cccc(Cl)c2)on1)N1CCc2ccccc2C1	Myeloid diff MLP active
CCCCOc1ccc(OCCNC(=O)c2ccco2)cc1	none
COc1ccc(-c2cnc3c(c2)CCC3(C#N)C#N)cc1	none (no result: MIN6 prolif)
O=C1CCCN1CCCNC(=S)Nc1ccc(Cl)cc1Cl	NRP1-CendR mod 40
CCC(C)(C)n1nnnc1C(c1ccccc1OC)N1CCN(C(=O)c2ccco2)CC1 (stereo unspecified)	none
Cc1cc(N(C(=O)c2ccco2)C(C(=O)NC2CCCCC2)c2ccccc2)ccc1-n1cnnn1 (stereo unspecified)	none
CCN1CCN(Cc2ccc(NC(=O)c3cc(NC(=O)c4cnnc5ccccc45)cc(OC)c3)cc2C(F)(F)F)CC1	none
O=C1/C(=C\c2cccc([N+](=O)[O-])c2O)SC(=S)N1Cc1ccccc1	none (no result: MIN6 prolif)
CNC(=O)c1c(O)c2cccc3c2n(c1=O)CC3	none
CC1=CC(=O)C(C(C)=Nc2cccc(Cl)c2)C(=O)O1 (stereo unspecified)	none (no result: MIN6 prolif)
O=C(COC(=O)c1ccccc1[N+](=O)[O-])Nc1cccnc1Cl	none
O=C(Nc1ccc(F)cc1F)c1ccccc1-c1ccccc1	NRP1-CendR mod 31
O=C(/C=C/c1cn(CC(O)CN2CCCCCC2)c2ccccc12)c1cccs1 (stereo unspecified)	Myeloid diff MLP active
Cc1ccc(SC[C@H](c2ccccc2)N2CCN(CC(C)C)CCC2=O)cc1	NRP1-CendR mod 33
CCOC(=O)Cc1csc(NC(=O)CSc2ncnc3c2cnn3-c2ccccc2Cl)n1	NRP1-CendR mod 21 (no result: MIN6 prolif)
CN(C)c1ccc(C(C(=O)NCC2CCCO2)N(Cc2ccccc2)C(=O)c2snc(C(N)=O)c2N)cc1 (stereo unspecified)	MIN6 prolif 8.8 (no result: Myeloid diff MLP)
Cc1ccc(S(=O)(=O)Nc2cccc(C(=O)N3CCOCC3)c2)cc1	NRP1-CendR mod 23
Cc1ccc(OCc2ccccc2C)c([N+](=O)[O-])n1	Myeloid diff MLP active
CC(C)(C)OC1NS(=O)(=O)OCC1NCOC(Cl)(Cl)Cl (stereo unspecified)	NRP1-CendR mod 26
Cc1c(Br)cc(C(=O)OC2CCN(C)CC2)c(C)c1C	none
COc1ccc(N2CCN(C(=O)CN(C)S(=O)(=O)c3ccc4c(c3)c(=O)n(C)c(=O)n4C)CC2)cc1	none
N#CCC(CNc1ncc(C(F)(F)F)cc1Cl)OC(=O)c1ccc(Cl)cc1 (stereo unspecified)	none
CC(=O)c1cc(-c2ccccc2)n(CCC(=O)NC2CCCCC2)c1C	none
CC1=CC(C)(C)N(C(=O)CN2C(=O)c3ccccc3C2=O)c2ccc(C)cc21	none
NNC(=O)c1sc(-c2ccc(Cl)cc2)cc1N	Myeloid diff MLP active
O=C([C@@H]1CC=C[C@@H]2CCN(C3CCCCC3)C(=O)[C@@H]21)N1CCN(c2ccccc2)CC1	NRP1-CendR mod 23
CCN(CC)C1=CC2=CC(=C(C#N)C#N)CCC2CC1 (stereo unspecified)	Myeloid diff MLP active
CC(O)CN(CC(C)O)c1ccc2c(c1)Cc1cc([N+](=O)[O-])ccc1-2 (stereo unspecified)	Myeloid diff MLP active (no result: MIN6 prolif)
CCCCCCCCC[n+]1cccc2c3ccccc3ccc21	NRP1-CendR mod 33 (no result: Myeloid diff MLP)
Cc1ccc(-n2ncc3c(NNC(=O)c4ccco4)ncnc32)c(C)c1	none

Screening results deposited in PubChem BioAssay by several laboratories.
